Series [1] has as its system N2a. Kind of series: Anti-synaptotoxic activity against mouse Neuro-2a cells assessed as inhibition of amyloid beta (1 to 42)-induced cytotoxicity by MTT-based Trafficking assay. Type of series: functional. A general note: Formazan colour is commonly taken as a measure of viable cells.
In series [2] the target is Sigma intracellular receptor 2 (Homo sapiens, UniProt Q5BJF2). Kind of series: Binding affinity to Sigma 2-receptor (unknown origin).
Series [3] is described as follows: Half life in mouse liver microsomes. Type of series: ADME, Microsome.
The target of series [4] is Voltage-gated inwardly rectifying potassium channel KCNH2 (Homo sapiens, UniProt Q12809).
Series [5] is described as follows: Ratio of drug level in brain to plasma measured after 24 hrs. Conditions: brain and plasma, read-out: BPR. Type of series: ADME, cell-free.
The nature of series [6]: Ratio of AUC in Brain to AUC in plasma. It is filed as ADME, cell-free. Particulars: brain and plasma; read-out: Ratio AUC.
Series [7] is described as follows: Prevention of vesicular membrane trafficking in Sprague-Dawley rat neurons assessed as inhibition of amyloid beta oligomer binding to […] receptor pretreated with compounds followed by amyloid beta oligomer challenge and measured after 1 hr by ELISA. Type of series: functional, tissue-based. Particulars: neuron. Background: ELISA stands for enzyme-linked immunosorbent assay.

The nature of series [8]: Cognitive enhancing effect in non-transgenic mouse assessed as restoration of freezing time measured by Contextual fear conditioning test (reference value: 52 +/-5%). It is filed as ADME.
The nature of series [9]: Cognitive enhancing effect in transgenic hAPP Swe/Ldn mouse assessed as restoration of freezing time measured by Contextual fear conditioning test (reference value: 32 +/-6%). Type of series: ADME.
Series [10] in a line: Prevention of vesicular membrane trafficking in Sprague-Dawley rat neurons assessed as inhibition of amyloid beta oligomer binding to […] receptor at 10 uM pretreated with compounds followed by amyloid beta oligomer challenge and measured after 1 hr by ELISA relative to control. Conditions: Neuron. It is filed as functional.
Series [11] is described as follows: Cognitive enhancing effect in non-transgenic mouse assessed as swimming length measured after 3 days by Morris Water maze method (reference value: 2173 +/-213 cm). Type of series: ADME. Conditions: buffer, 72 h, time 3 day.
The nature of series [12]: Cognitive enhancing effect in transgenic hAPP Swe/Ldn mouse assessed as swimming length measured after 3 days by Morris Water maze method (reference value: 2854 +/-267 cm). Type of series: ADME. Conditions: buffer, 72 h, time 3 day.
A short description of series [13]: Free drug level in plasma. It is filed as ADME, cell-free.
The nature of series [14]: Efflux ratio of apparent permeability from basolateral to apical membrane over apical to basolateral membrane in human Caco2 cells. Type of series: ADME, cell-based. Conditions: Caco-2. A general note: Passage across Caco-2 layers is used to estimate intestinal permeability.
Series [15] has as its system Mus musculus. Description: Induction of amyloid beta oligomer release in interstitial brain fluid in iv dosed transgenic hAPP Swe/Ldn mouse. It is filed as functional, organism-based. The essentials:
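Compound given intravenously to live transgenic mice. Microelectrodes coated with antibodies to total Aβ or to Aβ oligomers were inserted into the brain, and soluble Aβ in interstitial fluid was measured minute by minute.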

Series [16] is described as follows: Reversal of amyloid beta oligomer-induced vesicular membrane trafficking in Sprague-Dawley rat neurons at 1 uM pretreated with amyloid beta oligomer for 1 hr followed by compound treatment by ELISA relative to control. Type of series: functional. Particulars: Neuron.
Series [17] is described as follows: Cognitive enhancing effect in non-transgenic mouse assessed as swimming length measured after 1 day by Morris Water maze method (reference value: 3791 +/-150 cm). Particulars: buffer, 24 h. It is filed as ADME.
A short description of series [18]: Cognitive enhancing effect in non-transgenic mouse assessed as swimming length measured after 4 days by Morris Water maze method (reference value: 1797 +/-219 cm). Type of series: ADME. Conditions: buffer, 96 h, time 4 day.
Series [19] in a line: Cognitive enhancing effect in non-transgenic mouse assessed as swimming length measured after 2 day by Morris Water maze method (reference value: 2666 +/-294 cm). Type of series: ADME. Conditions: buffer, 48 h.
Series [20] is described as follows: Reversal of amyloid beta oligomer-induced vesicular membrane trafficking in Sprague-Dawley rat neurons pretreated with amyloid beta oligomer for 1 hr followed by compound treatment by ELISA. Type of series: functional, tissue-based. Particulars: neuron.
Series [21] in a line: Unbound brain-to-plasma concentration ratio measured after 24 hrs. It is filed as ADME, cell-free. Conditions: brain and plasma, read-out: K(p,uu,brain).
Series [22] is described as follows: Cognitive enhancing effect in transgenic hAPP Swe/Ldn mouse assessed as swimming length measured after 4 days by Morris Water maze method (reference value: 2426 +/-287 cm). Type of series: ADME. Particulars: buffer, 96 h, time 4 day.
Series [23] is described as follows: Free drug level in brain. It is filed as ADME, tissue-based.
Series [24] is described as follows: Improvement in learning and spatial memory in transgenic hAPP Swe/Ldn mouse assessed as spontaneous alteration measured by Y-maze method (reference value: 56.1 +/-2.8%). Type of series: ADME.
Series [25] is described as follows: Improvement in learning and spatial memory in non-transgenic mouse assessed as spontaneous alteration measured by Y-maze method (reference value: 62.6 +/-3.7%). It is filed as ADME.
The nature of series [26]: Cognitive enhancing effect in transgenic hAPP Swe/Ldn mouse assessed as swimming length measured after 2 day by Morris Water maze method (reference value: 3252 +/-329 cm). It is filed as ADME. Particulars: buffer, 48 h.
A short description of series [27]: Cognitive enhancing effect in transgenic hAPP Swe/Ldn mouse assessed as swimming length measured after 1 day by Morris Water maze method (reference value: 3518 +/-138 cm). Conditions: buffer, 24 h. Type of series: ADME.

The source made the active and inactive calls. The rule behind the calls is not given here.

Sigma intracellular receptor 2, sequence (Q5BJF2 whole entry): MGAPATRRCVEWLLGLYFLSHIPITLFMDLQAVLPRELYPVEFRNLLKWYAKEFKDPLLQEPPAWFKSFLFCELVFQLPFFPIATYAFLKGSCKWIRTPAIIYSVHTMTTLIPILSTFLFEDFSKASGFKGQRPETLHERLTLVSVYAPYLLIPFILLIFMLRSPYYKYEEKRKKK
Voltage-gated inwardly rectifying potassium channel KCNH2, sequence (Q12809 whole entry): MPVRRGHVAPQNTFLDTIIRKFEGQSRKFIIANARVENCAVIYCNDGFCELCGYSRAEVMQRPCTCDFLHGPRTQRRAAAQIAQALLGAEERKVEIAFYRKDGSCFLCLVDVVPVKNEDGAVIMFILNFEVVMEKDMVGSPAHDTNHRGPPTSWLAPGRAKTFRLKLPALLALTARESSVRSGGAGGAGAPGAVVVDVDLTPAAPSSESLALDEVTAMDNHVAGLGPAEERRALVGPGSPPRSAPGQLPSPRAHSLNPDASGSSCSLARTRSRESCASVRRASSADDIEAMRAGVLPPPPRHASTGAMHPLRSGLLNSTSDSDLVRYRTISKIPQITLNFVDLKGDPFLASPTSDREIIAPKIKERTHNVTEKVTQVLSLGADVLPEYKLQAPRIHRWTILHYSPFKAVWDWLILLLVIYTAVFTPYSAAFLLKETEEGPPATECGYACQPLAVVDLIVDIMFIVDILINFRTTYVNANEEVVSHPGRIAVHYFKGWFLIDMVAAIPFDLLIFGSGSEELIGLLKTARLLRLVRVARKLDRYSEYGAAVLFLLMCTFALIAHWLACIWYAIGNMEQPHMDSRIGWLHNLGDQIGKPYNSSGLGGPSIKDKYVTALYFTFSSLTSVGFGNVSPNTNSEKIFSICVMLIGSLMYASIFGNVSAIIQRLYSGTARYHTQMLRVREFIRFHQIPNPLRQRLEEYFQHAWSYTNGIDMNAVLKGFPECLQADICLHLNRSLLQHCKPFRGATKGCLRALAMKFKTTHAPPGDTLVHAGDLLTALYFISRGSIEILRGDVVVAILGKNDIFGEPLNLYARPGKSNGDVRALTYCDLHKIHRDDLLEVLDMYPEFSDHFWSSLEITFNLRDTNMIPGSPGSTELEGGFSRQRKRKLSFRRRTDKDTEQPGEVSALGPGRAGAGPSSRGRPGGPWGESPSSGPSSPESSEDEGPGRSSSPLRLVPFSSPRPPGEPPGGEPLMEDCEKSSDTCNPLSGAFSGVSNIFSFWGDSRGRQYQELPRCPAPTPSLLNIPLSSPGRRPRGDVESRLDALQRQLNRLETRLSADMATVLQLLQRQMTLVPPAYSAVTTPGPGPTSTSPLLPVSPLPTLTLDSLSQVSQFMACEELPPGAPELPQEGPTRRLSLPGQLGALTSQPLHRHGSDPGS

Consider `COc1cc2c(cc1OC)CN([C@H](C)CCc1ccc(Cl)c(Cl)c1)C2`, for which the Activity in series [1] is 0.7 µM. Further, in series [2], the inhibitory constant (Ki) (usually the equilibrium dissociation constant of an inhibitor or competing ligand from its target) worked out at 0.44 nM. In addition, in series [3], the half-life (usually the time in which the quantity being followed falls by half) stood at 61 min. The EC50 (usually the concentration needed to bring the measured effect to its halfway point) in series [4] came out at 290 nM.
As to `CC(C)Oc1cc(CCC(C)(C)N2Cc3cccc(F)c3C2)ccc1O`, the Activity in series [1] was determined as 0.25 µM. The Kp at 24 h in series [5] stood at 5.4. In [2], the Ki worked out at 11 nM. The compound also gave a half-life in [3] of 4 min. Further, the Kp in series [6] turned out to be 5.64. For the same compound, in series [4], the midpoint of the response, the EC50, lay at 9600 nM.
As for `COc1cc(CC[C@@H](C)N2Cc3cccc(F)c3C2)ccc1O`, the Activity in [1] was 0.25 µM. The same compound yielded a half-life in [3] of 16 min.
Regarding `C[C@@H](CCc1ccc(Cl)c(Cl)c1)NCc1ccc(C(F)(F)F)cc1`, in [1], the Activity was 11.7 µM. In [2], this compound yielded an inhibition constant (Ki) of 120 nM. The same compound came in with a half-life in series [3] of 53 min. The compound further registered a concentration giving a half-maximal response (EC50) in series [4] of 1100 nM.
Consider `CC(C)(C)Oc1cc(CCC(C)(C)N2Cc3ccc(S(C)(=O)=O)cc3C2)ccc1O`, for which the figures for the concentration for a half-maximal effect (EC50) in series [7], in series [20] and in series [4] were 6800 nM, 358 nM and 26000 nM, respectively. The Activity in series [8] came out at 51%; in [9], 45%; in series [11], 2262 cm; in series [1], 0.31 µM; in [12], 1987 cm; in series [17], 3317 cm. For the same compound, the Activity in series [18] is listed as 2008 cm; in series [19], 2739 cm; in series [22], 1611 cm; in [24] it was 58.5%; in series [25] it was 65.3%; in [26] it was 2332 cm. For the same compound, the Activity in [27] is given as 3230 cm. Further, the inhibition (commonly the relative decrease from the control value, in per cent) at 10 µM in [10] was 71%. Further, the unbound share (fraction unbound) (commonly the share of the substance not bound to proteins or other matrix) stood at 0.05 in series [13] and 0.13 in series [23]. Besides, in [14], the efflux ratio (as a rule, a quotient of directional permeabilities that is used to spot active efflux) is 0.95. Besides, the Kp at 24 h in [5] came to 5.7. Further, in [2], the affinity corresponds to a Ki of 8.5 nM. Moreover, in series [3], the half-life was 45 min. For the same compound, in series [6], the Kp turned out to be 2.51. The result in [15] was Active. In [16], the inhibition at 1 µM is 88%. The Kp uu at 24 h in series [21] amounted to 6.75.
Take `C[C@H](CCc1ccc(Cl)cc1)NCc1ccc(C(F)(F)F)cc1`: in series [1], the Activity was 5.7 µM. Moreover, in series [5], the Kp at 24 h was 2. The compound further had a half-life in [3] of 27 min. The same compound came in with an EC50 in series [4] of 780 nM.
As to `C[C@H](CCc1ccc(Cl)c(Cl)c1)NCc1ccc(C(F)(F)F)cc1`, in [1], the Activity came out at 2 µM. Also, the Kp at 24 h in series [5] was determined as 8.2. In addition, the half-life in series [3] is 33 min. This compound also yielded a half-maximal effective concentration (EC50) in series [4] of 4400 nM.
Take `COc1cc(CCC(C)NCc2ccc(C(F)(F)F)cc2)ccc1O` (configuration not stated): in series [1], the Activity is 2.2 µM.

These data come from ChEMBL document CHEMBL4837254, “Discovery of Investigational Drug CT1812, an Antagonist of the Sigma-2 Receptor Complex for Alzheimer's Disease” (ACS Med Chem Lett, 2021).
